Experimental data taken from ChEMBL document CHEMBL3739331, “Synthesis and Bioactivities of Kanamycin B-Derived Cationic Amphiphiles” (J Med Chem, 2015).
In brackets after ≈: the same amount, converted by molar mass. Activity calls are given as the source filed them. The calls are words filed in the database; no cut-off is given here.

What was measured:
[1] = tested on: Mycobacterium tuberculosis; assay: Activity of Mycobacterium tuberculosis Eis assessed as compound acetylation activity by Ellman's method
[2] = tested on: Bacillus subtilis; assay: Antibacterial activity against Bacillus subtilis 168 by microdilution method; assay type: functional; conditions: subsp. subtilis str. 168
Procedure, shortened: (§1)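 Broth microdilution MIC against the named bacterial strain, reported in μg/mL; each determination run at least in duplicate.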

[3] = tested on: Staphylococcus aureus; assay: Antibacterial activity against Staphylococcus aureus ATCC 29213 by microdilution method; assay type: functional; procedure, shortened: as §1
[4] = Activity of AAC(3)-4 (unknown origin) assessed as compound acetylation activity by Ellman's method
[5] = tested on: Enterobacter cloacae; assay: Antibacterial activity against Enterobacter cloacae ATCC 13047 by microdilution method; assay type: functional; procedure, shortened: as §1
[6] = tested on: Candida albicans; assay: Antifungal activity against azole-resistant Candida albicans ATCC 64124 after 48 hrs by microbroth dilution method; assay type: functional; conditions: ATCC 64124, 48 h
Procedure, shortened: (§2)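 Yeast MIC by broth microdilution, run in duplicate. The aminoglycoside compounds are read as MIC-0 (complete inhibition). Azoles are read as MIC-2 (50% inhibition).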

[7] = tested on: Candida albicans; assay: Antifungal activity against azole-resistant Candida albicans MYA-1237 after 48 hrs by microbroth dilution method; assay type: functional; conditions: MYA-1237, 48 h; procedure, shortened: as §2
[8] = tested on: Escherichia coli; assay: Antibacterial activity against Escherichia coli MC1061 by microdilution method; assay type: functional
Procedure, shortened: (§3)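 Broth microdilution MIC, in μg/mL, against a panel of Gram-positive and Gram-negative strains. Run at least in duplicate.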

[9] = tested on: Salmonella enterica; assay: Antibacterial activity against Salmonella enterica ATCC 14028 by microdilution method; assay type: functional; procedure, shortened: as §1
[10] = tested on: Candida albicans; assay: Antifungal activity against azole-susceptible Candida albicans ATCC MYA-2310 after 48 hrs by microbroth dilution method; assay type: functional; conditions: ATCC MYA-2310, 48 h; procedure, shortened: as §2
[11] = tested on: Candida albicans; assay: Antifungal activity against azole-resistant Candida albicans ATCC 10231 after 48 hrs by microbroth dilution method; assay type: functional; conditions: ATCC 10231, 48 h; procedure, shortened: as §2
[12] = tested on: Staphylococcus aureus; assay: Antibacterial activity against methicillin-resistant Staphylococcus aureus by microdilution method; assay type: functional; procedure, shortened: as §3
[13] = tested on: Candida albicans; assay: Antifungal activity against azole-resistant Candida albicans ATCC 90819 after 48 hrs by microbroth dilution method; assay type: functional; conditions: ATCC 90819, 48 h; procedure, shortened: as §2
[14] = tested on: Staphylococcus aureus; assay: Antibacterial activity against Staphylococcus aureus NRS383 (USA 200) by microdilution method; assay type: functional; procedure, shortened: as §1
[15] = tested on: Aspergillus nidulans; assay: Antifungal activity against Aspergillus nidulans ATCC 38163 after 48 hrs by microbroth dilution method; assay type: functional; conditions: ATCC 38163, 48 h
Procedure, shortened: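 Filamentous fungus MIC by broth microdilution, run in duplicate. All compounds are read as MIC-0 (complete inhibition).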

[16] = tested on: Candida albicans; assay: Antifungal activity against azole-susceptible Candida albicans ATCC MYA-2876 after 48 hrs by microbroth dilution method; assay type: functional; conditions: ATCC MYA-2876, 48 h; procedure, shortened: as §2
[17] = tested on: Listeria monocytogenes; assay: Antibacterial activity against Listeria monocytogenes ATCC 19115 by microdilution method; assay type: functional; procedure, shortened: as §1
[18] = tested on: Enterococcus; assay: Antibacterial activity against vancomycin-resistant Enterococcus by microdilution method; assay type: functional; procedure, shortened: as §3
[19] = Activity of AAC(6')-1e/APH(2'')-1a (unknown origin) assessed as compound acetylation activity by Ellman's method
[20] = tested on: Serratia marcescens; assay: Activity of Serratia marcescens AAC(6')-2d assessed as compound acetylation activity by Ellman's method
[21] = tested on: Staphylococcus epidermidis; assay: Antibacterial activity against Staphylococcus epidermidis ATCC 12228 by microdilution method; assay type: functional; procedure, shortened: as §1
[22] = tested on: Staphylococcus aureus; assay: Antibacterial activity against Staphylococcus aureus NRS385 (USA 300) by microdilution method; assay type: functional; procedure, shortened: as §3
[23] = tested on: Acinetobacter baumannii; assay: Antibacterial activity against Acinetobacter baumannii ATCC 19606 by microdilution method; assay type: functional; procedure, shortened: as §1
[24] = tested on: Staphylococcus aureus; assay: Antibacterial activity against Staphylococcus aureus NRS22 (USA 600) by microdilution method; assay type: functional; procedure, shortened: as §1
[25] = tested on: Bacillus subtilis subsp. subtilis str. 168; assay: Activity of Bacillus subtilis 168 APH(2'')-1a assessed as compound phosphorylation activity by Ellman's method
[26] = tested on: Klebsiella pneumoniae; assay: Antibacterial activity against Klebsiella pneumoniae ATCC 27736 by microdilution method; assay type: functional; procedure, shortened: as §1
[27] = tested on: Mycobacterium tuberculosis; assay: Activity of Mycobacterium tuberculosis AAC(2')-1c assessed as compound acetylation activity by Ellman's method
[28] = tested on: Candida albicans; assay: Antifungal activity against azole-resistant Candida albicans MYA-1003 after 48 hrs by microbroth dilution method; assay type: functional; conditions: MYA-1003, 48 h; procedure, shortened: as §2
[29] = tested on: Staphylococcus aureus; assay: Antibacterial activity against Staphylococcus aureus NRS382 (USA 100) by microdilution method; assay type: functional; procedure, shortened: as §1
[30] = tested on: Pseudomonas aeruginosa; assay: Antibacterial activity against Pseudomonas aeruginosa ATCC 27853 by microdilution method; assay type: functional; procedure, shortened: as §1
[31] = tested on: Mycolicibacterium smegmatis; assay: Antibacterial activity against Mycobacterium smegmatis MC2 155 by microdilution method; assay type: functional; conditions: str. MC2 155; procedure, shortened: as §3

| SMILES | Activity [1] | MIC [2] [µg/mL] | MIC [3] [µg/mL] | Activity [4] | MIC [5] [µg/mL] | MIC [6] [µg/mL] | MIC [8] [µg/mL] | MIC [9] [µg/mL] | MIC [12] [µg/mL] | MIC [14] [µg/mL] | MIC [15] [µg/mL] | MIC [17] [µg/mL] | MIC [18] [µg/mL] | MIC [21] [µg/mL] | MIC [22] [µg/mL] | MIC [23] [µg/mL] | MIC [24] [µg/mL] | MIC [26] [µg/mL] | MIC [29] [µg/mL] | MIC [30] [µg/mL] | also measured |
| --- | --- | --- | --- | --- | --- | --- | --- | --- | --- | --- | --- | --- | --- | --- | --- | --- | --- | --- | --- | --- | --- |
| CCCCCCCCCCCCS(=O)(=O)C[C@@H]1O[C@@H](O[C@@H]2[C@@H](O)[C@H](O[C@@H]3O[C@@H](CN)[C@H](O)[C@@H](O)[C@@H]3N)[C@@H](N)C[C@H]2N)[C@@H](O)[C@H](N)[C@H]1O (stereo in doubt) | inactive | > 128 | 128 (≈ 183 µM) | inactive | > 128 | 31.2 (≈ 44.6 µM) | > 128 | 64 (≈ 91.4 µM) | 64 (≈ 91.4 µM) | 32 (≈ 45.7 µM) | 3.9 (≈ 5.57 µM) | 4 (≈ 5.72 µM) | 32 (≈ 45.7 µM) | > 128 | 64 (≈ 91.4 µM) | 128 (≈ 183 µM) | 32 (≈ 45.7 µM) | 128 (≈ 183 µM) | 64 (≈ 91.4 µM) | 16 (≈ 22.9 µM) | MIC [7]: 62.5 µg/mL (≈ 89.3 µM); MIC [10]: 62.5 µg/mL (≈ 89.3 µM); MIC [11]: 31.2 µg/mL (≈ 44.6 µM); MIC [13]: 62.5 µg/mL (≈ 89.3 µM); MIC [16]: 31.2 µg/mL (≈ 44.6 µM); Activity [19]: inactive; Activity [20]: inactive; Activity [25]: inactive; Activity [27]: inactive; MIC [28]: 62.5 µg/mL (≈ 89.3 µM) |
| CCCCCCCCCCCCCCS(=O)(=O)C[C@@H]1O[C@@H](O[C@@H]2[C@@H](O)[C@H](O[C@@H]3O[C@@H](CN)[C@H](O)[C@@H](O)[C@@H]3N)[C@@H](N)C[C@H]2N)[C@@H](O)[C@H](N)[C@H]1O (stereo in doubt) | inactive | > 128 | 128 (≈ 176 µM) | inactive | > 128 | 3.9 (≈ 5.36 µM) | > 128 | 128 (≈ 176 µM) | 128 (≈ 176 µM) | 128 (≈ 176 µM) | 1.95 (≈ 2.68 µM) | 2 (≈ 2.75 µM) | 32 (≈ 44 µM) | > 128 | 128 (≈ 176 µM) | > 128 | 64 (≈ 87.9 µM) | > 128 | 64 (≈ 87.9 µM) | 32 (≈ 44 µM) | MIC [7]: 7.8 µg/mL (≈ 10.7 µM); MIC [10]: 7.8 µg/mL (≈ 10.7 µM); MIC [11]: 3.9 µg/mL (≈ 5.36 µM); MIC [13]: 7.8 µg/mL (≈ 10.7 µM); MIC [16]: 3.9 µg/mL (≈ 5.36 µM); Activity [19]: inactive; Activity [20]: inactive; Activity [25]: inactive; Activity [27]: inactive; MIC [28]: 7.8 µg/mL (≈ 10.7 µM) |
| OC(Cn1cncn1)(Cn1cncn1)c1ccc(F)cc1F [FLUCONAZOLE] |  |  |  |  |  |  |  |  |  |  | > 62.5 |  |  |  |  |  |  |  |  |  | MIC50 [6]: 125 µg/mL (≈ 408 µM); MIC50 [7]: 62.5 µg/mL (≈ 204 µM); MIC50 [10]: > 125 µg/mL; MIC50 [11]: 62.5 µg/mL (≈ 204 µM); MIC50 [13]: > 125 µg/mL; MIC50 [16]: 15.6 µg/mL (≈ 50.9 µM); MIC50 [28]: 62.5 µg/mL (≈ 204 µM) |
| CCC(C)n1ncn(-c2ccc(N3CCN(c4ccc(OCC5COC(Cn6cncn6)(c6ccc(Cl)cc6Cl)O5)cc4)CC3)cc2)c1=O (configuration not stated) [ITRACONAZOLE] |  |  |  |  |  |  |  |  |  |  | ≤ 1.95 |  |  |  |  |  |  |  |  |  | MIC50 [6]: > 62.5 µg/mL; MIC50 [7]: 31.2 µg/mL (≈ 44.2 µM); MIC50 [11]: 0.5 µg/mL (≈ 0.709 µM); MIC50 [13]: 31.2 µg/mL (≈ 44.2 µM); MIC50 [16]: 7.8 µg/mL (≈ 11.1 µM); MIC50 [28]: 31.2 µg/mL (≈ 44.2 µM) |
| NC[C@H]1O[C@H](O[C@H]2[C@H](O)[C@@H](O[C@H]3O[C@H](CO)[C@@H](O)[C@H](N)[C@H]3O)[C@H](N)C[C@@H]2N)[C@H](O)[C@@H](O)[C@@H]1O [KANAMYCIN] |  | 2 (≈ 4.13 µM) | > 128 |  | 2 (≈ 4.13 µM) |  | 8 (≈ 16.5 µM) | 16 (≈ 33 µM) | 128 (≈ 264 µM) | > 128 |  | 128 (≈ 264 µM) | > 128 | 1 (≈ 2.06 µM) | > 128 | 4 (≈ 8.26 µM) | > 128 | 16 (≈ 33 µM) | > 128 | > 128 | MIC [31]: ≤ 0.25 µg/mL |
